Results reported in ChEMBL document CHEMBL2380260, “Structure-activity relationship of N,N'-disubstituted pyrimidinetriones as Ca(V)1.3 calcium channel-selective antagonists for Parkinson's disease” (J Med Chem, 2013).

Legend:
[1] = Selectivity ratio of IC50 for rabbit CaV1.2alpha1C to IC50 for rat CaV1.3alpha1D
In short: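 Selectivity is defined as […] the ratio of the CaV1.2 IC50 to the CaV1.3 IC50. Both IC50s come from the Fluo-8 FLIPR calcium influx assay in stably transfected HEK293 cells, each run in triplicate and fitted to a one-site sigmoidal model.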

[2] = molecular target: Voltage-dependent L-type calcium channel subunit alpha-1C (Oryctolagus cuniculus, UniProt P15381); assay: Antagonist activity at rabbit CaV1.2alpha1C transfected in HEK293 cells by FLIPR assay; format: cell-based
Chain of Voltage-dependent L-type calcium channel subunit alpha-1C (P15381 whole entry, canonical isoform): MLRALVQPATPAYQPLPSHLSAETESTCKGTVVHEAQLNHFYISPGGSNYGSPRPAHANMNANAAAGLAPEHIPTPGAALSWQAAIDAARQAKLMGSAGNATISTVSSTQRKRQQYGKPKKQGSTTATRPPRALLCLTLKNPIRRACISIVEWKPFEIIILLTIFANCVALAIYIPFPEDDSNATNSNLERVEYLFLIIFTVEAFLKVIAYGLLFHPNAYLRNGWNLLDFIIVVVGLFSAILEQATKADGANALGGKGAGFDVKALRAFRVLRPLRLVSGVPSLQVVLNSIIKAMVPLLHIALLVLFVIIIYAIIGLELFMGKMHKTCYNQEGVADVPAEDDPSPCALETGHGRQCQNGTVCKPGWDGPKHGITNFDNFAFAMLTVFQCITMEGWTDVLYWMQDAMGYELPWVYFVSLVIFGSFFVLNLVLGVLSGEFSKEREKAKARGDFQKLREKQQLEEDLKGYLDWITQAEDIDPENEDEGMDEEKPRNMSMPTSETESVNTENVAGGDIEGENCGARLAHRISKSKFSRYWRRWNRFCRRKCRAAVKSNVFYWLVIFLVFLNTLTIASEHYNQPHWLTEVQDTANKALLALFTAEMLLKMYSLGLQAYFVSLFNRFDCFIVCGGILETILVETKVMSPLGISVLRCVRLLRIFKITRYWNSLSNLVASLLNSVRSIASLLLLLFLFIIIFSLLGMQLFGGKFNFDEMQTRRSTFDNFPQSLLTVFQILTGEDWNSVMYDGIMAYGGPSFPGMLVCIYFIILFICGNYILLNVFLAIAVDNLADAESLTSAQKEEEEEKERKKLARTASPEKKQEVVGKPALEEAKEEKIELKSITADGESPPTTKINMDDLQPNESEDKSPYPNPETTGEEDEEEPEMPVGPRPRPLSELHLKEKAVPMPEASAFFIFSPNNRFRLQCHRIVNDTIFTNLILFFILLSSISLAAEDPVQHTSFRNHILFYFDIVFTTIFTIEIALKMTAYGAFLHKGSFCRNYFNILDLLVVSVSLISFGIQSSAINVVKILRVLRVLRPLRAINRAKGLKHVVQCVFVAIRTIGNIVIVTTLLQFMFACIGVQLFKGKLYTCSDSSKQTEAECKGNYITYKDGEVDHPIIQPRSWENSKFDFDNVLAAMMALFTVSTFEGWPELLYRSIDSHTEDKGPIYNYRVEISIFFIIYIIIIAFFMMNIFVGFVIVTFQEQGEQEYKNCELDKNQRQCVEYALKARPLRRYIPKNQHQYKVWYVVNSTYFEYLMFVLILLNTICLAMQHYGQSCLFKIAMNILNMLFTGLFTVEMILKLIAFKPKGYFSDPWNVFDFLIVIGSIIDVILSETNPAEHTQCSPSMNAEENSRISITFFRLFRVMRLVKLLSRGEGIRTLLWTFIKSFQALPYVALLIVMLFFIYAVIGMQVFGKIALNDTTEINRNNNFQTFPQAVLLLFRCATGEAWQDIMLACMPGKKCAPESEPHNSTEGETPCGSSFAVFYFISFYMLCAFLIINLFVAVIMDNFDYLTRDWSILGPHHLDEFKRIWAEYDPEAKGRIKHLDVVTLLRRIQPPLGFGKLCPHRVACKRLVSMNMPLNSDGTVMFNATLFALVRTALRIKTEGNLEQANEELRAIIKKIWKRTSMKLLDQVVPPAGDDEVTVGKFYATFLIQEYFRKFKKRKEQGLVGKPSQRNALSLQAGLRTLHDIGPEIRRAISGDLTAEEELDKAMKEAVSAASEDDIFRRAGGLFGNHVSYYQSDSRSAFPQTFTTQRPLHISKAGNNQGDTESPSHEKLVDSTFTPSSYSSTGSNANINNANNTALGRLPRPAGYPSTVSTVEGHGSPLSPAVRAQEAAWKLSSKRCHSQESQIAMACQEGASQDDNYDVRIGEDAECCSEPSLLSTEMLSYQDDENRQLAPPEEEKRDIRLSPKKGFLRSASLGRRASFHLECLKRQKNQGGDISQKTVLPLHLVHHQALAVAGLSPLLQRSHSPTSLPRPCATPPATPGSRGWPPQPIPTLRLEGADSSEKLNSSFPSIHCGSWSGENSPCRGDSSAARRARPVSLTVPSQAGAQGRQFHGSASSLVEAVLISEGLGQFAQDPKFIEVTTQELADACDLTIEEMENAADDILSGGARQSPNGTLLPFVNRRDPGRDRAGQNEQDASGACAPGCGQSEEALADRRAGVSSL
In short: (§1)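 HEK293 cells stably expressing the L-type channel (rat CaV1.3 α1D with all alternative splice sites, or rabbit CaV1.2 α1C), each co-expressed with rat β3 and α2δ-1 subunits. Cells plated at 4 × 10⁴ cells/well and cultured in DMEM with 10% FBS for 4 days. Calcium influx read by Fluo-8 no-wash dye fluorescence on FLIPR Tetra. IC50 from triplicate percent-inhibition data fitted to a one-site sigmoidal model.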

[3] = molecular target: Voltage-dependent L-type calcium channel subunit alpha-1D (Rattus norvegicus, UniProt P27732); assay: Antagonist activity at rat CaV1.3alpha1D transfected in HEK293 cells by FLIPR assay; format: cell-based; in short: as §1
Chain of Voltage-dependent L-type calcium channel subunit alpha-1D (P27732 whole entry): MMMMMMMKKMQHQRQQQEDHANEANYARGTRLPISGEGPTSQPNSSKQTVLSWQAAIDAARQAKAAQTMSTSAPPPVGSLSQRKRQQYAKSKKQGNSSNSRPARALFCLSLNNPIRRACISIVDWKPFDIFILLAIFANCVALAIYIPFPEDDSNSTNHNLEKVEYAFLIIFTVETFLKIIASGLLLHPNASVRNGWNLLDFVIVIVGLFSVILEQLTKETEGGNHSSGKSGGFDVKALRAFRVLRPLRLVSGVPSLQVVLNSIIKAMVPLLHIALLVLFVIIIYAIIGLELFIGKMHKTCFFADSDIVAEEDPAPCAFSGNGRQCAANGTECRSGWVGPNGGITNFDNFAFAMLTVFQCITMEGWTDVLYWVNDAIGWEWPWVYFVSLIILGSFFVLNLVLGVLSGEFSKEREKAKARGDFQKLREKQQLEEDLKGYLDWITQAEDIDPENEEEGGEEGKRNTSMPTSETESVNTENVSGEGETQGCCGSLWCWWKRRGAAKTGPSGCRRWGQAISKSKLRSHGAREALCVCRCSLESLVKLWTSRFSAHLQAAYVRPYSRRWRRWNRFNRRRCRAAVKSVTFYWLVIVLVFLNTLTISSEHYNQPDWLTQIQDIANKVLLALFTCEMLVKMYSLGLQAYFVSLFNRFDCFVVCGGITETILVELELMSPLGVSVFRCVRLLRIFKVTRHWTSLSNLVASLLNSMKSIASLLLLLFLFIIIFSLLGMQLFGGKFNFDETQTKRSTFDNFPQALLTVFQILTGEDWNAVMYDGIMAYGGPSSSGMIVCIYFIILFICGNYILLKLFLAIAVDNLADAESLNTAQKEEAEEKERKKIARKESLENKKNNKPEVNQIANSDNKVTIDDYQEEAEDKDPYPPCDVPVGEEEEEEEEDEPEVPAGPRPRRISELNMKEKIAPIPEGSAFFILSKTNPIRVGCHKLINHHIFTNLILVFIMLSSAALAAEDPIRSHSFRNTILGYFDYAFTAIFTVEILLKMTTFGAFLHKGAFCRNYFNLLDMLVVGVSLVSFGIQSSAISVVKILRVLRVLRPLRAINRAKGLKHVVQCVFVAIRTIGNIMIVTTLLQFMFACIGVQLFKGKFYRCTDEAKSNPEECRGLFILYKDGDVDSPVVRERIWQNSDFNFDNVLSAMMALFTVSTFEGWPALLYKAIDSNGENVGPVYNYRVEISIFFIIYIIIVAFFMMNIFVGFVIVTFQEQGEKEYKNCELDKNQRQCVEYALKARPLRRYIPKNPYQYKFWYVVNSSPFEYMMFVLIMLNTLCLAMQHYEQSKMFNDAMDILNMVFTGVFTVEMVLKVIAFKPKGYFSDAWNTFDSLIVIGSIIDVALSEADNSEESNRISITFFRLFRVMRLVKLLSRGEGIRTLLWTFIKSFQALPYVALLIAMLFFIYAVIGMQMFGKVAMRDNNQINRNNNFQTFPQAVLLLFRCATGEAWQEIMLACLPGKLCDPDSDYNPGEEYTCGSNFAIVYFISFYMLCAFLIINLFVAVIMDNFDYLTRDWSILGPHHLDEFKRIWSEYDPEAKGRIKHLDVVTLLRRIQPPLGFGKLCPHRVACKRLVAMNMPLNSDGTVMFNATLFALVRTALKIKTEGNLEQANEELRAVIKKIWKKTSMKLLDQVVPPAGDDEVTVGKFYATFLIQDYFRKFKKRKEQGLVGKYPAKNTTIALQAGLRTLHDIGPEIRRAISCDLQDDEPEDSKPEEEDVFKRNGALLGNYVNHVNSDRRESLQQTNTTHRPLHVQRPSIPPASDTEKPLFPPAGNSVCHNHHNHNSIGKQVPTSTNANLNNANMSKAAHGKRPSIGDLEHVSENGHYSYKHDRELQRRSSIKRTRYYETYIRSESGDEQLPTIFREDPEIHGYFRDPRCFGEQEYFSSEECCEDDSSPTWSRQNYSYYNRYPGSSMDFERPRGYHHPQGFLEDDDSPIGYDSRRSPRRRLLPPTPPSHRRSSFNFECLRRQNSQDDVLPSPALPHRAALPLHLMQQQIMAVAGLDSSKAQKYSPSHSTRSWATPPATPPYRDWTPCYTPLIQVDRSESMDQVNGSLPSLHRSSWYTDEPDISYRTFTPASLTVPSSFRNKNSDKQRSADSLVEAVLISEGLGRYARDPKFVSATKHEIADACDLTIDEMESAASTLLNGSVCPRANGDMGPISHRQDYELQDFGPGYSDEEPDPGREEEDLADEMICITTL

SMILES	Ratio IC50 [1]	IC50 [2] [µM]	IC50 [3] [µM]
O=C1CC(=O)N(C2CCCC2)C(=O)N1CCc1ccc(Cl)c(Cl)c1	2.7	3.4	1.2
CC(C)(CN1C(=O)CC(=O)N(C2CCCC2)C1=O)c1cccc(Cl)c1	4.9	12.6	2.4
CC1(C)CCC[C@H]1N1C(=O)CC(=O)N(CCc2cccc(Cl)c2)C1=O	1.9	4.7	2.5
O=C1CC(=O)N(C2CCCC2)C(=O)N1CCc1cc(C(F)(F)F)cc(C(F)(F)F)c1	1.8	2.6	1.4
CC(=O)O[C@@H]1CCC[C@@H]1N1C(=O)CC(=O)N(CCc2cccc(Cl)c2)C1=O	0.6	23.4	38.6
C[C@@H]1CCC[C@@H]1N1C(=O)CC(=O)N(CCc2cccc(Cl)c2)C1=O	2.3	13	5.5
O=C1CC(=O)N([C@@H]2C[C@@H]3CC[C@H]2C3)C(=O)N1CCc1cccc(Cl)c1	> 50	> 100	2
CC(CN1C(=O)CC(=O)N(C2CC3CCC2C3)C1=O)c1cccc(Cl)c1 (mixture of isomers)	2.1	5.1	2.4
C[C@H]1CCC[C@H]1N1C(=O)CC(=O)N(CCc2cccc(Cl)c2)C1=O	1.3	9.3	7.3
C[C@@H](C1CCCCC1)N1C(=O)CC(=O)N(CCc2ccc(Cl)cc2)C1=O	> 12	> 100	8.3
C[C@H]1CCC[C@@H]1N1C(=O)CC(=O)N(CCc2cccc(Cl)c2)C1=O (racemic)	1.8	21	11
O=C1CC(=O)N(C2CC3CCC2C3)C(=O)N1CCc1ccc(Cl)cc1 (mixture of isomers)	8.9	50	5.6
O=C1CC(=O)N(C2CCCC2)C(=O)N1CCCc1ccccc1	2.9	21.9	7.6
O=C1CC(=O)N(C2CCCC2)C(=O)N1CCc1ccc(OCc2ccccc2)cc1	0.5	18.7	34.1
CC1(C)CCC[C@@H]1N1C(=O)CC(=O)N(CCc2cccc(Cl)c2)C1=O	1.6	3.5	2.1
C[C@H](C1CCCCC1)N1C(=O)CC(=O)N(CCc2ccc(Cl)cc2)C1=O	> 12	> 100	8.1
O=C(OCCc1cccc(F)c1)[C@H]1CC[C@@H](N2C(=O)CC(=O)N(CCc3cccc(Cl)c3)C2=O)C1	0.7	6.7	9.7
O=C1CC(=O)N([C@@H]2C[C@@H]3CC[C@H]2C3)C(=O)N1CCc1ccc(Cl)cc1	11	54	1.9
O=C1CC(=O)N([C@H]2C[C@H]3CC[C@@H]2C3)C(=O)N1CCc1cccc(Cl)c1	> 29	> 100	3.5
COC(=O)C1=C(C)NC(=S)N(C(=O)OC(C)C)C1c1cccc([N+](=O)[O-])c1 (stereo unspecified)	< 2	–	–
O=C1CC(=O)N(C2CCCC2)C(=O)N1CC(c1ccccc1)c1ccccc1	1.6	8.1	5.2
